From ChEMBL document CHEMBL3870305, “Synthesis, biological evaluation and molecular modeling studies of imidazo[1,2-a]pyridines derivatives as protein kinase inhibitors” (Eur J Med Chem, 2016)
Activity calls are given as the source filed them. No cut-off for these calls is given here.

Legend:
CLK1 (Mus musculus) [1] = test: Inhibition of CLK1 (unknown origin)
[2] = biological target: DYRK1A (Rattus norvegicus); test: Inhibition of DYRK1A (unknown origin)
[3] = biological target: Glycogen synthase kinase-3 alpha/beta (Sus scrofa); test: Inhibition of GSK-3 alpha/beta (unknown origin)
[4] = biological target: Casein kinase I delta/epsilon (Sus scrofa); test: Inhibition of CK1 delta/epsilon (unknown origin)
[5] = biological target: Dual specificity protein kinase CLK1 (Mus musculus) (UniProt P22518); test: Competitive inhibition of full length recombinant mouse CLK1 expressed in bacteria using GRSRSRSRSRSR peptide as substrate in presence of varying levels of ATP by double-reciprocal method
Sequence of Dual specificity protein kinase CLK1 (Mus musculus) (P22518 whole entry, looked up): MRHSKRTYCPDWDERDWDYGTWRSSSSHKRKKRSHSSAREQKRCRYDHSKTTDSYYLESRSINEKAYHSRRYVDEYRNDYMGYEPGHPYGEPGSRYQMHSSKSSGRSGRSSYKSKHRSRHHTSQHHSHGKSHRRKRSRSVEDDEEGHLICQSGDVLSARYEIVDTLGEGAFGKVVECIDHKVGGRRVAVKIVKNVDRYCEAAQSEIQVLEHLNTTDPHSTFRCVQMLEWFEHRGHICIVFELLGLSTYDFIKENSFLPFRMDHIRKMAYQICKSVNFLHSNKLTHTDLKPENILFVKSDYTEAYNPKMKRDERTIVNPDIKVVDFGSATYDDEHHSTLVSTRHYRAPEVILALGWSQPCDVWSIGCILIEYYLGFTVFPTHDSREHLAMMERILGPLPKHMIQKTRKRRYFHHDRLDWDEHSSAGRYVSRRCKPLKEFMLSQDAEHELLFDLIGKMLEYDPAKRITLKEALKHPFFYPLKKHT

[6] = biological target: Cyclin-dependent kinase 1/cyclin B1 (Homo sapiens) (UniProt P06493+P14635); test: Inhibition of full length recombinant human CDK1/CyclinB1 expressed in baculovirus infected Sf9 insect cells at 10 uM using histone H1 as substrate in presence of gamma[33P]ATP
Sequence of Cyclin-dependent kinase 1/cyclin B1 (Homo sapiens) (P06493 whole entry, looked up): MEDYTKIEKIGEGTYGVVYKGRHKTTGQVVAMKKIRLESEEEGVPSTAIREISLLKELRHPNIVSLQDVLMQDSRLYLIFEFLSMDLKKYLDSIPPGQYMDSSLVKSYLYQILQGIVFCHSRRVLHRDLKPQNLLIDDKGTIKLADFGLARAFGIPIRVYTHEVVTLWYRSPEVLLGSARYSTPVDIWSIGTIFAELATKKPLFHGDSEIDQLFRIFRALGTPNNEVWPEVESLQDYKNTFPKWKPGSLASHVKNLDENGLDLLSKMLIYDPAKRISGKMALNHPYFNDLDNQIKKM
Sequence of Cyclin-dependent kinase 1/cyclin B1 (Homo sapiens) (P14635 whole entry, looked up): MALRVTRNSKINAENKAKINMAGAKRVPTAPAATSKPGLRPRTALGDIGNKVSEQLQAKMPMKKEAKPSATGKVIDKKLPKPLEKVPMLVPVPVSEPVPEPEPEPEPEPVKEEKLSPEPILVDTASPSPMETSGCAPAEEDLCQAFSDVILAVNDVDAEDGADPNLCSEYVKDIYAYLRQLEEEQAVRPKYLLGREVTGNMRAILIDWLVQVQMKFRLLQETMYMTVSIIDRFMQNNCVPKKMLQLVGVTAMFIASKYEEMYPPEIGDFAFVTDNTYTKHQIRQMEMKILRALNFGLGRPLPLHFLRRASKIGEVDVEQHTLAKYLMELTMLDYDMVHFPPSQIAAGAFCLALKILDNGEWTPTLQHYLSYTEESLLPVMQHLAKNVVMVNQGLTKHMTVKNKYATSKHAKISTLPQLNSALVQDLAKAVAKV
Summary of the method: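 Buffer G (40 mM Tris pH 7.5, 20 mM MgCl2, 0.1 mg/ml BSA) with 0.8 µg/µl histone H1 and 15 µM [γ-33P]ATP. Compound tested at 10 µM; activity as % of the no-inhibitor control; n = 2, mean ± range.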

[7] = biological target: CDK2/Cyclin A2 (Homo sapiens) (UniProt P24941+P20248); test: Inhibition of full length human CDK2/CyclinA at 10 uM using histone H1 as substrate in presence of gamma[33P]ATP; assay type: protein-complex assay
[8] = biological target: CDK9/cyclin T1 (Homo sapiens) (UniProt O60563+P50750); test: Inhibition of full length recombinant human CDK9/CyclinT expressed in baculovirus infected Sf9 insect cells at 10 uM using YSPTSPSYSPTSPSYSPTSPSKKKK as substrate in presence of gamma[33P]ATP
[9] = biological target: Cyclin-dependent kinase 5/CDK5 activator 1 (Homo sapiens) (UniProt Q00535+Q15078); test: Inhibition of full length recombinant human CDK5/p25 expressed in bacteria at 10 uM using histone H1 as substrate in presence of gamma[33P]ATP
Sequence of Cyclin-dependent kinase 5/CDK5 activator 1 (Homo sapiens) (Q00535 whole entry): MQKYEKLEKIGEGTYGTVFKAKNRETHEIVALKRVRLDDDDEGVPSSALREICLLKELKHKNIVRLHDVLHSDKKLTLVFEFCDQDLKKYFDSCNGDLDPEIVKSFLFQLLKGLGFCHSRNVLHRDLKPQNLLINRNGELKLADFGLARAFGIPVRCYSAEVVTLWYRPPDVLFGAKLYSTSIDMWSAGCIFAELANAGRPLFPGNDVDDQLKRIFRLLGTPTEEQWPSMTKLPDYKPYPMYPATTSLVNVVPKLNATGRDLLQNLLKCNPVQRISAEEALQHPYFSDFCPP
Sequence of Cyclin-dependent kinase 5/CDK5 activator 1 (Homo sapiens) (Q15078 99-307 partner limits assumed): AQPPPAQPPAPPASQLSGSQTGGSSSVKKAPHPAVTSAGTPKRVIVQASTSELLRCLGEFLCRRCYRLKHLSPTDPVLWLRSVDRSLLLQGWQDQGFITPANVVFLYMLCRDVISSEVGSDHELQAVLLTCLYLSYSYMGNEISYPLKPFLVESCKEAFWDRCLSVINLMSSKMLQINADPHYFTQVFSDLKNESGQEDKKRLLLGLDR
Summary of the method: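 Buffer B (25 mM MOPS pH 7, β-glycerophosphate, p-nitrophenyl-phosphate, EGTA, 15 mM MgCl2, DTT, orthovanadate) with 0.8 µg/µl histone H1 and 15 µM [γ-33P]ATP. Compound tested at 10 µM; activity as % of the no-inhibitor control; n = 2, mean ± range.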

CLK1 (Mus musculus) [10] = test: Inhibition of CLK1 (unknown origin) at 10 uM in presence of gamma[33P]ATP relative to control
[11] = tested on: DYRK1A (Rattus norvegicus); test: Inhibition of DYRK1A (unknown origin) at 10 uM in presence of gamma[33P]ATP relative to control

Structure (SMILES)	IC50 (CLK1 (Mus musculus) [1])	IC50 [2]	IC50 [3]	IC50 [4]	inhibition [5]	inhibition [6]	inhibition [7]	inhibition [8]	inhibition [9]	inhibition (CLK1 (Mus musculus) [10])	inhibition [11]
COc1cccc(-c2cn3cc(Cl)ccc3n2)c1	> 10 µM	> 10 µM	> 10 µM	> 10 µM	–	–	–	–	–	–	–
NC(=O)c1cc(-c2cn3cc(Br)ccc3n2)ccc1O	0.7 µM	2.6 µM	> 10 µM	> 10 µM	Active	Active	Active	Active	Active	> 50%	> 50%
Oc1ccc(-c2cn3cc(Cl)ccc3n2)cc1	> 10 µM	> 10 µM	> 10 µM	> 10 µM	–	–	–	–	–	–	–
NC(=O)c1cc(-c2cn3cc(-c4ccc([N+](=O)[O-])cc4)ccc3n2)ccc1O	> 10 µM	> 10 µM	> 10 µM	> 10 µM	–	–	–	–	–	–	–
NC(=O)c1cc(-c2cn3cc(F)ccc3n2)ccc1O	1.4 µM	4.7 µM	> 10 µM	> 10 µM	–	–	–	–	–	> 50%	> 50%
NC(=O)c1cc(-c2cn3cc(O)ccc3n2)ccc1O	–	–	–	–	–	Active	Active	Active	Active	–	–
COc1cc(-c2cn3cc(Cl)ccc3n2)cc(OC)c1OC	> 10 µM	> 10 µM	> 10 µM	> 10 µM	–	–	–	–	–	–	–
NC(=O)c1cc(-c2cn3cc(Cl)ccc3n2)ccc1O	–	–	–	–	–	Active	Active	Active	Active	–	–
NC(=O)c1cc(-c2cn3cc(N)ccc3n2)ccc1O	> 10 µM	> 10 µM	> 10 µM	> 10 µM	–	–	–	–	–	–	–
COc1cc(OC)cc(-c2cn3cc(Cl)ccc3n2)c1	> 10 µM	> 10 µM	> 10 µM	> 10 µM	–	–	–	–	–	–	–
NC(=O)c1cc(-c2cn3ccccc3n2)ccc1O	1 µM	4 µM	> 10 µM	> 10 µM	–	–	–	–	–	> 50%	> 50%
